Test results taken from ChEMBL document CHEMBL4513216, “Probing the Open Global Health Chemical Diversity Library for Multistage-Active Starting Points for Next-Generation Antimalarials” (ACS Infect Dis, 2020).

Experiment: Toxicity liver stage against HepG2, at 10uM
Type: cell-based
Design: test concentration 10 uM, cell line HepG2-A16-CD81EGFP
Conditions: human, HepG2-A16-CD81EGFP cells; read-out: INHIBITION
Procedure, shortened: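 Uninfected HepG2-A16-CD81EGFP cells, 3 × 10^3 per well, 1536-well, plated on prespotted compound at 10 μM final, parasite-free screening media added to match infected plates; puromycin 10 μM positive, DMSO 0.5% negative; run in parallel with 48 h PbLuc assay at 37 °C, 5% CO2; viability by CellTiter-Glo luminescence, normalized to controls.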

| Compound | cytotoxicity at 10 µM [%] |
| --- | --- |
| COCc1cc(C[C@@H]2CC[C@H](O)[C@@H](CN(CC(C)C)CC(C)C)O2)no1 | 0.169 |
| O=C(O)CN(C(=O)c1ccccc1)[C@H]1C[C@H]2CCOC[C@H]2C1 | -1.03 |
| COCCn1/c(=N\C(=O)CN(C)S(C)(=O)=O)sc2cc(Cl)ccc21 | -13.7 |
| COCC(=O)NCC1CCN(Cc2ccsc2)CC1 | -3.88 |
| O=S(=O)(c1ccccc1Cl)N1CCC2(CC1)OCCS2 | -4.84 |
| CC1(C)OCC2(CO1)CN(C(=O)c1cccc3ccccc13)C2 | -7.81 |
| COC(=O)N1CCc2ccccc2C1C(=O)NCC(F)(F)F (centres undefined) | -2.96 |
| O=C1CCSCC(C(=O)N2CCC3(CC2)OCCO3)N1 (centres undefined) | 0.595 |
| CCc1c(C)nc2n(c1=O)CC(C(=O)Nc1sccc1C(=O)OC)CS2 (centres undefined) | 3.24 |
| Cn1nc(CNC(=O)c2ccc(OC(F)(F)F)cc2)c2c1CCOC2 | 7.03 |
| Cc1nnc([C@H]2C[C@@H]3CCN(C(=O)C4CCOCC4)C[C@H]3O2)[nH]1 | 16.5 |
| COc1ccc(CC(=O)N2CC[C@@H]3NC(=O)CC[C@@H]32)cc1 | -1.89 |
| O=C(c1c2c(N3CCOCC3)ncnc2n2ccccc12)N1CCCC1 | -1.52 |
| O=C(Cn1ccc2ccc(Cl)cc21)NCc1ccc(C(=O)O)cc1 | 7.91 |
| O=C(CCn1ccc2ccc(Br)cc21)/N=c1\[nH]nc(C2CCCO2)s1 (centres undefined) | -9.46 |
| CC(C)n1[nH]c(=O)c2c1NC(=O)CC2c1cccc(Br)c1 (centres undefined) | 5.28 |
| CCc1c(C)nc2n(c1=O)CC(C(=O)Nc1ccccc1F)CS2 (centres undefined) | 1.57 |
| COCC1CN(Cc2ccc(C)o2)Cc2ncn(CC3CC3)c21 (centres undefined) | -11 |
| CCOC(=O)N1CCN(C(=O)c2cc(-c3ccc(Cl)cc3Cl)on2)CC1 | 2.42 |
| O=C1CNc2ncnc(Nc3cnn(Cc4cccc(F)c4)c3)c2N1 | 4.67 |
| Cc1nn(C)c2c(NCc3ccncc3)nc(C3CC3)nc12 | -4.17 |
| CCc1cc(=O)[nH]c(NC2CCN(S(=O)(=O)c3ccccc3)CC2)n1 | -5.49 |

| Compound | cytotoxicity at 10 µM [%] |
| --- | --- |
| CS(=O)(=O)N[C@@H]1CN(Cc2ccc3ccccc3c2)C[C@H]1O | -2.92 |
| CC(=O)N1CCC(c2cncc(N3CCCC(O)C3)n2)CC1 (centres undefined) | -1.47 |
| Cc1csc(C(Cc2ccsc2)NC(=O)c2cc(=O)n(C)c(=O)n2C)n1 (centres undefined) | -12.3 |
| Cc1ccccc1CC(=O)N1C[C@@H](O)[C@H](N2CCN(C)CC2)C1 | -4.29 |
| O=C(O)C1CN(c2cccc(F)c2)CCO1 (centres undefined) | -25.2 |
| O=C(O)C1CN(c2cccc(Cl)c2)CCO1 (centres undefined) | -12.4 |
| Cc1nc2ccccn2c1CC(=O)N[C@@H]1CC[C@@H](N2CCCC2)[C@@H]1O | -12.4 |
| Cc1cnc(C(=O)N2Cc3ccccc3OC3(CCOCC3)C2)cn1 | -1.54 |
| Cc1ncc(CN2CCOC(c3ccc(-c4cnn(C)c4)cn3)C2)s1 (centres undefined) | -23 |
| CCC(=O)N1CCC(c2cc(Nc3ncccn3)nc(C)n2)C1 (centres undefined) | -24 |
| O=C(Cn1ccnc1)N1C[C@@H]2CC[C@H](Oc3ccccc3F)[C@@H]2C1 | -28.9 |
| CN1CCC(c2cccc(CCC(=O)NCC(N)=O)n2)CC1 | -20.1 |
| O=S(=O)(CCOc1ccc(F)cc1)Nc1cnn(CC(F)F)c1 | -4.87 |
| CC(C)c1cc(C(=O)N(c2ccc(F)cn2)C2CCOCC2)on1 | -9.01 |
| N#Cc1ccc(CS(=O)(=O)NC(=O)c2ccc(C#N)cc2)cc1 | 5.47 |
| O=C(Nc1ccccc1-c1ccccc1)NC1CCC2(C1)OCCO2 (centres undefined) | 8.84 |
| O=C(NCCN1CCCCCC1)c1cccc(Cl)c1Cl | 5.8 |
| CCOc1cc(F)ccc1NC1CCN(CC(F)(F)F)C1=O (centres undefined) | -0.302 |
| O=C(NCCO)Nc1ccc(Cl)cc1-n1cccc1 | 7.82 |
| COCC(=O)N(CCC(=O)OC)CC1CCCO1 (centres undefined) | 1.74 |
| Cn1nc2c(cc1=O)CN(Cc1nc(-c3ccoc3)no1)CC2 | 7.72 |
| O=C(NCC(=O)N1CCCC1Cc1cccc(F)c1)c1ccccn1 (centres undefined) | -8.51 |

| Compound | cytotoxicity at 10 µM [%] |
| --- | --- |
| CN(C)CC1CN(CC(=O)N2CCc3ccccc32)CCO1 (centres undefined) | -1.61 |
| CCC(O)CN1CCN(C(=O)C2(c3ccc(C)c(OC)c3)CC2)CC1 (centres undefined) | 3.83 |
| N#Cc1ccc(C(=O)N(C2CC2)C2CC(=O)NC2=O)cc1 (centres undefined) | -4.64 |
| O=C(NCCNc1cnccn1)N1CC=C(c2ccc(O)cc2)CC1 | 18.6 |
| CS(=O)(=O)NCCNC(=O)NC1(c2ccc(Cl)cc2)CCC1 | -2.48 |
| N#Cc1ccc(SCCCO)c(F)c1 | 5.11 |
| COc1ccc(C(CO)NC(=O)Nc2cccc(C(C)=O)c2)cc1 (centres undefined) | 3.43 |
| N#Cc1cccc(OCCN2CCCC(c3noc(C4CC4)n3)C2)c1 (centres undefined) | -0.276 |
| COc1ccnc(N2CCN(C(=O)c3cscn3)CC2)n1 | 0.883 |
| CN(Cc1noc(C2CC2)n1)CC1CCN(CCO)CC1 | -3.96 |
| Cc1nc2n(n1)CC(Nc1nc(-c3ccccc3)no1)CC2 (centres undefined) | 0.658 |
| Cc1ccc(S(=O)(=O)N(C)CC(N)=O)c(Cl)c1 | 5.79 |
| O=C(Nc1ccccc1OCC(F)F)N[C@@H]1C=C[C@H](CO)C1 | -7.14 |
| COc1ccc2cccc(CC(=O)NCCCc3n[nH]c(C)n3)c2c1 | -2.11 |
| CNC(=O)c1ccc(NC(=O)NC(C)c2cc(C)oc2C)cc1 (centres undefined) | -12.8 |
| CCC(NC(=O)c1cccc2[nH]ccc12)C(=O)N1CCOCC1 (centres undefined) | -4.1 |
| FC(F)(F)c1ccnc(N2CCCCCC2)c1 | 3.02 |
| O=C(CN1CCCS(=O)(=O)CC1)NCc1ccccc1F | 3.76 |
| O=C(NCc1nc2cc(F)ccc2[nH]1)c1ccc[nH]1 | 11.9 |
| COCC(C)NC(=O)CN1CCC(CO)CC1 (centres undefined) | -6.16 |
| COc1ccc(CCN2CC(n3nc(C)cc3C)C2)cc1 | -9.12 |
| CN(Cc1nnc(C2CC2)n1C)S(=O)(=O)c1ccc(F)c(C#N)c1 | 18.4 |

| Compound | cytotoxicity at 10 µM [%] |
| --- | --- |
| OC(CN1CCCCc2ccccc21)Cn1cccn1 (centres undefined) | 5.55 |
| CC(C)OCCN(Cc1cccc(O)c1)C1CCC(O)CC1 (centres undefined) | 5.81 |
| CN(Cc1ccc(Cl)s1)C(=O)c1cccc(OCC(N)=O)c1 | -1.61 |
| Cc1ccc(-n2nnc(CC(=O)N3CCSCC3)c2C)cc1 | -13.1 |
| Cc1oc(-c2ccsc2)nc1CC(=O)NCCS(C)(=O)=O | -8.6 |
| Cc1ccccc1-c1cc(NC(=O)CC(C)C)n(CCO)n1 | 7.47 |
| CC(C)Cc1noc(CN2CCN(C(=O)c3ccco3)CC2)n1 | -5.39 |
| CN1C(=O)C(c2cccnc2)CC12CCN(CCO)CC2 (centres undefined) | 3.55 |
| CCc1nn(C)c(Cl)c1CN1CCC(Cc2nncn2C)CC1 | -1.52 |
| CCc1cc(CN(C)C(=O)CN2CC(Cc3ccccc3)CC2=O)on1 (centres undefined) | -0.28 |
| CCc1cc(N2CCN(C(C)=O)CC2)n2nc(C)c(C)c2n1 | 3.96 |
| COc1cccc2c(=O)n(Cc3cc(C4CC4)[nH]n3)cnc12 | 3.76 |
| CC(C)C[C@@H](CO)n1cc(-c2cnc(-c3ccco3)nc2)nn1 | -0.662 |
| CCN1CCCC(c2c(-c3ccccc3)ncn2CCCO)C1 (centres undefined) | -3.41 |
| CC(C)CCN(C)Cc1ccccc1-c1nc(C(C)C)cc(=O)[nH]1 | 5.46 |
| CNc1nc(N2CCC3(CCCNC3=O)C2)nc2c1CCC2 (centres undefined) | -4.95 |
| C[C@H](c1ccc(F)cc1)n1c(C2CCC2)n[nH]c1=O | -5.95 |
| CCc1cc(N(C)Cc2c(C)nn(C)c2C)n2nccc2n1 | 0.613 |
| CCCn1ccnc1CN1C[C@@H](NC(C)=O)[C@H](c2ccc(C)cc2)C1 | 1.9 |
| C[C@@H]1CN(C(=O)c2ccncc2)CC[C@@]1(O)C1CCOCC1 | 0.301 |
| COc1cccc(C(=O)N2CCc3c(nc(N)[nH]c3=O)C2)c1OC | -9.91 |
| CN(C)c1ncc(-c2c(-c3ccccc3)ncn2C(CO)C(=O)O)cn1 (centres undefined) | 0.471 |

| Compound | cytotoxicity at 10 µM [%] |
| --- | --- |
| Cc1ccc(NC(=O)c2cc3c(=O)n(C)c(=O)n(C)c3nc2C)cc1Cl | -7.15 |
| CN(C)C(=O)CCCNc1ncc2c(n1)CCN2c1ccccc1 | 2.29 |
| Cc1cc(N2CCC(O)(CN(C)C)C2)c2cc3c(cc2n1)OCO3 (centres undefined) | 45.4 |
| O=C(NC[C@]1(O)CN(Cc2ccccc2F)C[C@H]1O)c1ccccn1 | 1.15 |
| CCc1nccn1C1CCCN(C(=O)c2ccc3nnc(C)n3c2)C1 (centres undefined) | -8.95 |
| COc1cc(CCC(=O)NC2CCCN(C)C2)ccc1OCC(F)(F)F (centres undefined) | -4.54 |
| Cc1cnn(CC2CN(Cc3csc(C4CCCC4)n3)CCO2)c1 (centres undefined) | -5.47 |
| CCS(=O)(=O)N1CCC(NC(=O)c2cc(C(C)C)ccc2O)CC1 | -5.16 |
| Cc1cnn(CC2CCCCN2Cc2cnc(C)s2)c1 (centres undefined) | -11.3 |
| CC(=O)Nc1ccc(-n2cncn2)c(F)c1 | -11.3 |
| O=C(Cn1nc(-c2ccc(F)cc2)oc1=O)NCc1ccncc1 | -9.21 |
| CNS(=O)(=O)c1ccc(C(=O)NCCc2ccccn2)cc1 | -3.81 |
| CC(=O)N(Cc1noc(C)n1)C1CCN(Cc2cc(C)on2)C1 (centres undefined) | 4.38 |
| CC1CCCN(Cc2ccnc(-c3cccnc3)n2)C1 (centres undefined) | -6.57 |
| N#Cc1ccc(N2CCC3(CC2)COCCN3Cc2cccnc2)cc1 | -1.77 |
| CC(C)NC(=O)N1CCc2ncnc(-c3ccncc3)c2CC1 | -0.736 |
| O=C(c1ccco1)N1C[C@H]2CCCN(Cc3ccncc3)[C@H]2C1 | 0.361 |
| CCCS(=O)(=O)N1C[C@@H](OCc2ccncc2)[C@H]2OCCC[C@H]21 | 5.56 |
| CC1CCN(C(=O)[C@H]2C[C@@H]3CCN(CC4CCOCC4)C[C@H]3O2)CC1 | 5.35 |
| Cc1ccc(CN2CCC3(CCC3NC(=O)c3ccn(C)c3)CC2)s1 (centres undefined) | -151 |
| O=C(c1cnccn1)N1C[C@H]2CC[C@@H](C1)N(S(=O)(=O)c1cccnc1)C2 | -2.03 |
